NR2E3 ag-1 = inhibitors of NR2E3-RetCOR corepressor binding, primary screen, NR2E3 agonist project, biochemical, TR-FRET, GST-NR2E3, biotin-RetCOR. Photoreceptor-specific nuclear receptor (Homo sapiens), Q9Y5X4. 1536-well. inhibition of corepressor binding, % at 4.78 µM. hit rate 0.12% among 320,000;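 active = percent inhibition above the cutoff of mean plus 3 SD of all tested compounds, set per screening campaign, cut at about 20% in these data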;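 note: 0% = DMSO wells and 100% = biotin wells as full block of FRET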
Target sequence (Q9Y5X4 whole entry, looked up): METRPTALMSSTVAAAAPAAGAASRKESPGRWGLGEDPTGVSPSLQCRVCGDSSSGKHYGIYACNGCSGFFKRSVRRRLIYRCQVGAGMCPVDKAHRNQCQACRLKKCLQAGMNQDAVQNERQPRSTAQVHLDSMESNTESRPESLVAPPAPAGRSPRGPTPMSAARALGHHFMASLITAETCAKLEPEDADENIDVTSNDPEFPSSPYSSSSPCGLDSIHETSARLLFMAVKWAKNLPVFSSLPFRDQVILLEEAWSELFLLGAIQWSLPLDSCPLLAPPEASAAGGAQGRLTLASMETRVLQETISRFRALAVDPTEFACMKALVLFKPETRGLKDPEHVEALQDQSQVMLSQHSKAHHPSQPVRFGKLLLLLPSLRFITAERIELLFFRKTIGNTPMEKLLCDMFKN
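System: GST-NR2E3 and biotin-RetCOR proteins; probe or stimulus: 7 nM biotin-RetCOR; doses: compound at 4.8 µM, single dose; schedule: Compound–protein incubation for 5 h at 4 °C; detection: time-resolved FRET; read-out: percent inhibition; controls: biotin wells as high control, 0.6% DMSO wells as low control; format: 1536-well plates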
PP5 primary = PP5 phosphatase inhibitors, primary screen, biochemical, fluorescence; AID 1987, 2009; inhibition, % at 6.7 µM; Serine/threonine-protein phosphatase 5 (Homo sapiens), P53041; hit rate 0.18% among 320,000; purified PP5c, OMFP substrate fluorescence;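 active = inhibition above the campaign's mean inhibition across all tested compounds plus 3 SD, cut at about 9.5% in these data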;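 note: 0% = DMSO only and 100% = 100 µM cantharidin control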
NR2E3 ag-2 = NR2E3 agonists in two-hybrid cells, primary screen, cell-based, luminescence, CHO-S, Gal4-NCOR/VP16-NR2E3; luciferase; inhibition of corepressor binding, % at 3.98 µM; hit rate 0.35% among 360,000;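 active = inhibition above the mean of all tested compounds plus 3 SD, cut at about 70% in these data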;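 note: 0% = DMSO with NR2E3 transfected cells and 100% = cells lacking NR2E3 construct; higher means lower luciferase signal from less NR2E3 corepressor binding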
PP1 inh = PP1-alpha phosphatase inhibitors, primary screen, counter-screen for PP5 inhibitor project, biochemical, fluorescence, OMFP substrate, single point; Serine/threonine-protein phosphatase PP1-alpha catalytic subunit (Homo sapiens), P62136; purified PP1alpha; inhibition, % at 6.7 µM; hit rate 0.9% among 320,000; AID 2235, 2010;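 active = inhibition above the mean inhibition of all tested compounds plus 3 SD, computed separately for each screening campaign, cut at about 15% in these data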
The depositor's hits bear a star; ! = not confirmed by another sample. An excerpt weighted towards active compounds, which were near 1.3% of everything screened.

Screening O=C(COc1ccccc1)Nc1nnc(-c2ccc(Cl)cc2)o1 returned NR2E3 ag-1 -0.4, PP5 primary -3.9, NR2E3 ag-2 -26.6 and PP1 inh 17.2*.
COc1ccc(Cl)cc1NC(=O)c1[nH]c(C)c(C(C)=O)c1C was read as NR2E3 ag-1 -13.0, PP5 primary 2.2, NR2E3 ag-2 2.5 and PP1 inh 17.0*.
Screening COc1ccc([C@H]2N[C@]3(CCCN(Cc4ccc(Cl)cc4)C3=O)[C@H]3C(=O)N(Cc4ccccc4)C(=O)[C@@H]23)cc1 returned NR2E3 ag-2 -20.6.
For Cc1ccc(CNC(=O)c2ccc(N3CCC4(CC3)CC(c3ccccc3)=NO4)c(NC(=O)c3ccc(Cl)c([N+](=O)[O-])c3)c2)cc1 the results were NR2E3 ag-1 -7.9, PP5 primary 0.1, NR2E3 ag-2 -7.2 and PP1 inh 15.4*.
`CC(C)OC(=O)c1ccc2ccc(-c3ccccc3)nc2c1` gave NR2E3 ag-2 -99.4.
`COc1ccc(-n2c(C)cc(-c3csc(N)n3)c2C)cc1` gave NR2E3 ag-1 5.2, PP5 primary 0.6, NR2E3 ag-2 -27.2 and PP1 inh 17.2*.
O=c1c2c(nc3c(-c4cccc5ccccc45)c[nH]n13)CCC2 was read as NR2E3 ag-1 1.0, PP5 primary -1.6, NR2E3 ag-2 10.8 and PP1 inh 16.9*.
For CC1(OC(=O)C2CCCC2)C(=O)C=C2C=C(c3ccsc3)N(CCc3c[nH]c4ccccc34)C=C2C1=O (centres undefined) the results were NR2E3 ag-1 0.9, PP5 primary 2.3, NR2E3 ag-2 -20.1 and PP1 inh 17.3*.
Screening Cc1ccc(NC2=C/C(=N/S(=O)(=O)c3cccs3)c3ccccc3C2=O)cc1C returned NR2E3 ag-1 0.6, PP5 primary 2.2, NR2E3 ag-2 -19.6 and PP1 inh 2.1.
Screening Cc1ccsc1/C=C1\Oc2cc(OCC(=O)c3ccccc3)ccc2C1=O returned NR2E3 ag-1 -2.2, PP5 primary 1.4, NR2E3 ag-2 -3.8 and PP1 inh 16.4*.
`CC(=O)c1ccc(OCc2nnn(CC(=O)O)c2-c2ccccc2)cc1` gave NR2E3 ag-2 25.6.
For CCOC(=O)c1cc(-c2ccc(OC)cc2)nn1-c1ccccc1C(=O)O the results were NR2E3 ag-1 -7.8, PP5 primary -0.8, NR2E3 ag-2 7.4 and PP1 inh 17.1*.
`CCOC(=O)C(C)Sc1nc(-c2ccccn2)ncc1OC` (centres undefined) gave NR2E3 ag-1 -4.2, PP5 primary 1.8, NR2E3 ag-2 44.2 and PP1 inh 12.9.
For CC(=Cc1ccccc1)C=C1SC(=S)N(CCCC(=O)Nc2ccc(C(=O)O)c(O)c2)C1=O the results were NR2E3 ag-2 -5.2.
`CCCCCn1c(N2CCC(Cc3ccccc3)CC2)nc2c1c(=O)[nH]c(=O)n2C` gave NR2E3 ag-1 -2.8, PP5 primary 7.3, NR2E3 ag-2 -0.7 and PP1 inh 16.4*.
For COc1ccccc1-c1cnc(C(O)c2cccc(F)c2)[nH]1 (centres undefined) the results were NR2E3 ag-2 10.9.
For N[C@@H](Cc1cc(I)c(Oc2cc(I)c(O)c(I)c2)c(I)c1)C(=O)O the results were NR2E3 ag-1 5.0, PP5 primary 0.6 and PP1 inh 16.5*.
COc1ccc(NC(=O)N(C)C[C@H]2OCCCC[C@@H](C)Oc3ccc(NC(=O)c4ccccc4)cc3C(=O)N([C@H](C)CO)C[C@@H]2C)cc1 was read as NR2E3 ag-2 -9.7.
`COc1ccc(N2CCN(C(=O)COC(=O)c3cccc(S(=O)(=O)Nc4cccc(C)c4)c3)CC2)cc1` gave NR2E3 ag-1 2.4, PP5 primary 1.0, NR2E3 ag-2 21.1 and PP1 inh -0.5.
O=C(Nc1ccc(-n2nncc2-c2ccco2)cc1)c1cc2ccccc2oc1=O was read as NR2E3 ag-1 -3.2, PP5 primary -1.6, NR2E3 ag-2 -52.6 and PP1 inh 28.8*.
Screening Cc1nccn1CCCNC(=O)C1CCC(=O)N(Cc2ccccc2F)C1 (centres undefined) returned NR2E3 ag-1 -4.6, PP5 primary 1.7, NR2E3 ag-2 -15.4 and PP1 inh -5.7.

Source: PubChem (The Scripps Research Institute Molecular Screening Center)
